In data set [1] the target is Sigma non-opioid intracellular receptor 1 (Cavia porcellus, UniProt Q60492). Kind of data set: Displacement of [3H]-(+)-pnetazocin from sigma1 receptor in guinea pig brain membrane incubated for 150 mins by liquid scintillation counting method. It counts as cell membranes.
The target in data set [2] is Mu-type opioid receptor (Cavia porcellus, UniProt P97266). Put plainly: Displacement of [3H]DAMGO from mu opioid receptor in guinea pig brain membrane incubated for 2.5 hrs by scintillation counting method. Type of data set: cell membranes.
The nature of data set [3]: Toxicity in sc dosed ICR mouse assessed as mortality after 24 hrs. It counts as organism-based. The following applies: in vivo.
The subject of data set [4] is Mus musculus. Put plainly: Antiallodynic activity against formalin-induced nociceptive behavior in ICR mouse assessed as licking/biting time at 50 mg/kg, sc pre-treated for 30 mins followed by formalin-stimulation and measured up to 15 to 30 mins. The following applies: time min <=45. It counts as functional. In outline:
(§1)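 Male/female unspecified ICR mice (n=10 per group) given test compound s.c. or vehicle 30% PEG 400 (4 mL/kg) 30 min before intraplantar injection of 100 µL 5% formalin (1.85% formaldehyde) into right hind paw; time spent licking/biting recorded 0-5 min (phase I) and 15-45 min (phase II); antinociception % = (LT vehicle − LT drug)/LT vehicle × 100; mean ± SEM.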

For data set [5], the system named is Mus musculus. Put plainly: Antiallodynic activity against formalin-induced nociceptive behavior in ICR mouse assessed as licking/biting time at 50 mg/kg, sc pre-treated for 30 mins followed by formalin-stimulation and measured up to 5 mins. Type of data set: functional. As to conditions: time min <=35. The method in brief:
as §1

In data set [6] the test system is Rattus norvegicus. Put plainly: Antinociceptive activity in CCI-induced Sprague-Dawley rat model of neuropathic pain assessed as paw withdrawal latency at 50 mg/kg, sc after 15 days. Type of data set: functional, organism-based. The following applies: time 15.0 day.
Data set [7] is described as follows: Therapeutic index, ratio of LD50 for toxicity in ICR mouse to ED50 for antiallodynic activity against formalin-induced nociceptive behavior in ICR mouse. The following applies: read-out: Ratio LD50/ED50. In outline:
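TI = LD50/ED50: LD50 from s.c. acute toxicity in mice, ED50 from phase II of formalin test (s.c. dosing 30 min before formalin, 12.5–100 mg/kg).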

Data set [8] addresses Sodium-dependent serotonin transporter (Homo sapiens) (UniProt P31645). Put plainly: Inhibition of 5-HT transporter (unknown origin) at 1 uM relative to control.
The species named for data set [9] is Homo sapiens. Put plainly: Inhibition of NMDA receptor (unknown origin) at 1 uM relative to control.
Data set [10] has as its system Mus musculus. Put plainly: Antiallodynic activity against formalin-induced nociceptive behavior in ICR mouse assessed as licking/biting time at 12.5 mg/kg, sc pre-treated for 30 mins followed by formalin-stimulation and measured up to 15 to 30 mins. As to conditions: time min <=45. Type of data set: functional. In outline: as §1
In data set [11] the test system is Rattus norvegicus. Put plainly: Antinociceptive activity in CCI-induced sc dosed Sprague-Dawley rat model of neuropathic pain assessed as paw withdrawal latency after 15 days. It counts as functional. As to conditions: 360 h, time 15 day.
Data set [12] relates to Mus musculus. Put plainly: Antiallodynic activity against formalin-induced nociceptive behavior in sc dosed ICR mouse assessed as licking/biting time pre-treated for 30 mins followed by formalin-stimulation and measured up to 15 to 30 mins. It counts as functional. The following applies: dose 12.5-100 mg/kg, time min <=45. The method in brief: as §1
Data set [13] deals with 5-hydroxytryptamine receptor 2A (Homo sapiens) (UniProt P28223). Put plainly: Inhibition of 5HT2A receptor (unknown origin) at 1 uM relative to control.
Data set [14] deals with Mus musculus. Put plainly: Antiallodynic activity against formalin-induced nociceptive behavior in ICR mouse assessed as licking/biting time at 100 mg/kg, sc pre-treated for 30 mins followed by formalin-stimulation and measured up to 15 to 30 mins. It counts as functional. The following applies: time min <=45. In outline:
as §1

Data set [15] is filed under the species Homo sapiens. Kind of data set: Inhibition of adrenergic alpha2 receptor (unknown origin) at 1 uM relative to control.
The species entered for data set [16] is Homo sapiens. Kind of data set: Inhibition of adrenergic alpha1 receptor (unknown origin) at 1 uM relative to control.
Data set [17] has as its system Mus musculus. Kind of data set: Antiallodynic activity against formalin-induced nociceptive behavior in ICR mouse assessed as licking/biting time at 25 mg/kg, sc pre-treated for 30 mins followed by formalin-stimulation and measured up to 15 to 30 mins. The following applies: time min <=45. Type of data set: functional. The method in brief:
as §1

Data set [18] addresses Cannabinoid receptor 1 (Homo sapiens) (UniProt P21554). Kind of data set: Inhibition of CB1 receptor (unknown origin) at 1 uM relative to control.
Data set [19] has as its target T1, 5-hydroxytryptamine receptor 1A (Homo sapiens) (UniProt P08908).
T1 sequence (whole entry): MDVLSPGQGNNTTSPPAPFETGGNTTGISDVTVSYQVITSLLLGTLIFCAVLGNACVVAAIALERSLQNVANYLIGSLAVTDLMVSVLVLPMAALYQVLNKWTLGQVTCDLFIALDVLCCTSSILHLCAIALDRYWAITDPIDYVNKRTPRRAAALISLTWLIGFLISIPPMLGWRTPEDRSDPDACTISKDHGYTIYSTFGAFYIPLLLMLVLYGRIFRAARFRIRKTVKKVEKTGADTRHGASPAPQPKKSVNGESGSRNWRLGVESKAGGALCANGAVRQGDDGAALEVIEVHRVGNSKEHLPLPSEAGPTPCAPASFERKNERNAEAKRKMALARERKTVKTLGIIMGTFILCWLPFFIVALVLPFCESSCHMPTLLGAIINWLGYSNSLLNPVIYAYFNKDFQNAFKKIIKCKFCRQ
Kind of data set: Inhibition of 5HT1A receptor (unknown origin) at 1 uM relative to control.

The target in data set [20] is Histamine H3 receptor (Homo sapiens) (UniProt Q9Y5N1). Put plainly: Inhibition of histamine H3 receptor (unknown origin) at 1 uM relative to control.
The species entered for data set [21] is Homo sapiens. Put plainly: Inhibition of sigma 2 receptor (unknown origin) at 1 uM relative to control.
The target in data set [22] is Sodium-dependent noradrenaline transporter (Homo sapiens) (UniProt P23975). Put plainly: Inhibition of noradrenaline transporter (unknown origin) at 1 uM relative to control.
In data set [23] the target is Cannabinoid receptor 2 (Homo sapiens) (UniProt P34972). Kind of data set: Inhibition of CB2 receptor (unknown origin) at 1 uM relative to control.

SMILES strings stand for the structures. pKi: −log10 of the molar value. Active and inactive are the calls of the source. No cut-off for these calls is given here.

Sequence of Sigma non-opioid intracellular receptor 1 (Q60492 whole entry): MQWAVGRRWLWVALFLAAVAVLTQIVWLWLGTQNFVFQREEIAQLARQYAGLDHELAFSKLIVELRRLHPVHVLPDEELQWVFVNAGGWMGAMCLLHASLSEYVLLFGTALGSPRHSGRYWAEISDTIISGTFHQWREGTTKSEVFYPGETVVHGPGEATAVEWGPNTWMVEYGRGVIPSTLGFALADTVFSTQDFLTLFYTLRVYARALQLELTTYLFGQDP
Sequence of Sodium-dependent serotonin transporter (Homo sapiens) (P31645 whole entry, looked up): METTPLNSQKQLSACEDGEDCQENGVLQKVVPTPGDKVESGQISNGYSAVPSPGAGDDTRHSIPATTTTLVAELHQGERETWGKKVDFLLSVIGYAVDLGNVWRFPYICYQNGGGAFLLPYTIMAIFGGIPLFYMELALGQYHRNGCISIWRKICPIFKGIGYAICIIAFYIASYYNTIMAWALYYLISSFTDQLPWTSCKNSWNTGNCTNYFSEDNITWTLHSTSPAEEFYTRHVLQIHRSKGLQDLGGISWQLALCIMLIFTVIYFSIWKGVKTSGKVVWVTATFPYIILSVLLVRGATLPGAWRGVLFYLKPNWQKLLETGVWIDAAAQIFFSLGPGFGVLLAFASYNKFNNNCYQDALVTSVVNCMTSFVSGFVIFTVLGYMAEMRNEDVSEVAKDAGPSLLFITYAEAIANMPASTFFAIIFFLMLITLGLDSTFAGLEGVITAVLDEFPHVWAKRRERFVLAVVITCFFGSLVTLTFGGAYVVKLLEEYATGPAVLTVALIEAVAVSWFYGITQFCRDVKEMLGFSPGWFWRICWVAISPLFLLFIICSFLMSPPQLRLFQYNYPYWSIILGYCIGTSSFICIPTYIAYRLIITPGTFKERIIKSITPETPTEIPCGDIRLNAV
Sequence of Cannabinoid receptor 2 (Homo sapiens) (P34972 whole entry): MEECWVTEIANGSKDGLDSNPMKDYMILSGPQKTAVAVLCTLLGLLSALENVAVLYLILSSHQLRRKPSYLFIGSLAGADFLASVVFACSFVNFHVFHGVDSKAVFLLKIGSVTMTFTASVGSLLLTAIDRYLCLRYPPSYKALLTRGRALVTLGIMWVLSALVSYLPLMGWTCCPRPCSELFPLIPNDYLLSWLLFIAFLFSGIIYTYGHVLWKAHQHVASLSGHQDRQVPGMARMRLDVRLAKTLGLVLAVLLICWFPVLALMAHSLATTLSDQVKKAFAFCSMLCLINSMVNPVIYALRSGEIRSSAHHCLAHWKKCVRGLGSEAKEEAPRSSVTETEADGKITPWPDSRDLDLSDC
Sequence of Mu-type opioid receptor (P97266 whole entry): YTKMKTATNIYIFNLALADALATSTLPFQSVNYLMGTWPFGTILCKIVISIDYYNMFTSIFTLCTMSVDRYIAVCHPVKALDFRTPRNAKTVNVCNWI
Sequence of Sodium-dependent noradrenaline transporter (Homo sapiens) (P23975 whole entry): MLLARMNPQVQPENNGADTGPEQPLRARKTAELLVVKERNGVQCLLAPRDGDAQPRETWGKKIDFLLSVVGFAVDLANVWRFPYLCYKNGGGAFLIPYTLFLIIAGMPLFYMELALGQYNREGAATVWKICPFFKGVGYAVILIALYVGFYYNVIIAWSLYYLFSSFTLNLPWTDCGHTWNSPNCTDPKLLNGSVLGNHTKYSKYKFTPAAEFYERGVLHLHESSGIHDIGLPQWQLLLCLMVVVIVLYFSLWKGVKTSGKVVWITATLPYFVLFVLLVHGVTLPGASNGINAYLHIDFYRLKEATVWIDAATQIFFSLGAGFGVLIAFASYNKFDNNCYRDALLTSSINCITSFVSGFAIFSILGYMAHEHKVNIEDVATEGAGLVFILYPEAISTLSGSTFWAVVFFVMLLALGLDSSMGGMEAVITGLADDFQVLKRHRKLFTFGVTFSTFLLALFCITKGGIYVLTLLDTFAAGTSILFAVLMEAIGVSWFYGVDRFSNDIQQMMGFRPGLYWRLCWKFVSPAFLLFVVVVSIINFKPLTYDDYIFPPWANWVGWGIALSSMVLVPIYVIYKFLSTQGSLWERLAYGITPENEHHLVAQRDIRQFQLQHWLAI
Sequence of Histamine H3 receptor (Homo sapiens) (Q9Y5N1 whole entry): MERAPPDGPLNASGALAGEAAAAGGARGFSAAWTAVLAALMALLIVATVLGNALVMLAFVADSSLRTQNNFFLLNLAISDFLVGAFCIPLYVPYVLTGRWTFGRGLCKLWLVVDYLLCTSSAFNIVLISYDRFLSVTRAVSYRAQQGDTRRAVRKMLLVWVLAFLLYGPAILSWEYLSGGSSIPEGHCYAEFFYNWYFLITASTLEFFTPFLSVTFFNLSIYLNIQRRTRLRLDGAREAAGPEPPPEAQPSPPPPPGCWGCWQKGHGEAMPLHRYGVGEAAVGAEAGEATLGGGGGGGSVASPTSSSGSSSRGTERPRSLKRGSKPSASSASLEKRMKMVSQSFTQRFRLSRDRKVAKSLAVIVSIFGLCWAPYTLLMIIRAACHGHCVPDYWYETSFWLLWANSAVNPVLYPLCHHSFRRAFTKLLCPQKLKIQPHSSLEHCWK
Sequence of Cannabinoid receptor 1 (Homo sapiens) (P21554 whole entry): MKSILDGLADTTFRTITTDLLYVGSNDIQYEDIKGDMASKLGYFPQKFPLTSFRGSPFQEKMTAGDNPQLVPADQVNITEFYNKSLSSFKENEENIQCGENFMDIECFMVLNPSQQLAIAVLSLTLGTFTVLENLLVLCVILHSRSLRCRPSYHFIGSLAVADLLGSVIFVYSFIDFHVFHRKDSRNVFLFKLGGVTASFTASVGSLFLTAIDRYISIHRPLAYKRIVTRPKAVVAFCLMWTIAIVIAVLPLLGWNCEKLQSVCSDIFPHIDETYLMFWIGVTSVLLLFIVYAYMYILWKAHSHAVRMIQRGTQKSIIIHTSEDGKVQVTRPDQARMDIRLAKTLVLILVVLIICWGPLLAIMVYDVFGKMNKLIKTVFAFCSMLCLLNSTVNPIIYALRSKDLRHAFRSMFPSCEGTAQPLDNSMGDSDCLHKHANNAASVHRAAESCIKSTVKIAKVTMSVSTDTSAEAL
Sequence of 5-hydroxytryptamine receptor 2A (Homo sapiens) (P28223 whole entry): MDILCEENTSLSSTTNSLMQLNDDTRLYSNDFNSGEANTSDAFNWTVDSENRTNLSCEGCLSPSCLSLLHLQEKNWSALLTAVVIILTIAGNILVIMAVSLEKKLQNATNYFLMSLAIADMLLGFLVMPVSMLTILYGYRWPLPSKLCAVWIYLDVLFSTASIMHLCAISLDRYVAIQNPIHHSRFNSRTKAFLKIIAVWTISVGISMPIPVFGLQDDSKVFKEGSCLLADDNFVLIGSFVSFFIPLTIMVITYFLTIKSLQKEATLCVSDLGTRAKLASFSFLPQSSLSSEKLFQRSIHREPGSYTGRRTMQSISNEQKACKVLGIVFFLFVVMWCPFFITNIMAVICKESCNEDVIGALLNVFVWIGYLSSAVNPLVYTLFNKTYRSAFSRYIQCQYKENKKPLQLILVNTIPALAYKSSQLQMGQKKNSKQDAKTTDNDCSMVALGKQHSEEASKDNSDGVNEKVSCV

Take `CCC(=O)N(CCN1CCC(Cc2ccccc2)CC1)c1cc(F)c(F)c(F)c1`: in data set [1], the pKi (usually the Ki on a negative log10 scale, so that one unit is a factor of ten) is 6.24.
With `CCC(=O)N(CCN1CCC(CCCc2ccccc2)CC1)c1ccc(OC)cc1`, in [1], the pKi is 6.05.
The molecule `CCC(=O)N(CCN1CCC(Cc2ccccc2)CC1)c1ccccn1` gave a pKi in data set [1] of 6.40.
Same read-out and setting: then `CCC(=O)N(CCN1CCC(Cc2ccc(F)cc2)CC1)c1ccc(C)cc1`, with 8.62.
In the case of `C[C@@H]1[C@@H]2Cc3ccc(O)cc3[C@]1(C)CCN2CCc1ccccc1`, the pKi in data set [2] is 9.70.
For `CCC(=O)N(CCN1CCC(Cc2ccccc2)CC1)C(C)c1ccccc1` (configuration not stated), in data set [1], the pKi was 7.76.
The same measure, in the same setting: under `CCC(=O)N(CCCCN1CCC(Cc2ccccc2)CC1)c1ccc(OC)cc1` stands 7.74.
In turn, `C[C@H]1[C@H]2Cc3ccc(O)cc3[C@@]1(C)CCN2CCc1ccccc1` had a pKi in data set [2] of 7.26.
Take `Cc1cc(OCCN2CCOCC2)nn1-c1ccc2ccccc2c1`: the LD50 (usually the dose at which mortality reaches 50%) at 24 h in data set [3] is 357 mg/kg. Moreover, the Time in data set [4] turned out to be 273 s. The outcome in data set [5] and in [6] was Active. Further, the selectivity ratio in [7] is 12.
Regarding `CCC(=O)N(CCN1CCC(Cc2ccccc2)CC1)c1ccc(OC)cc1`, in [1], the negative logarithm of the Ki (pKi) was 8.82.
As for `CCC(=O)N(CCN1CCC(Cc2ccc(F)cc2)CC1)c1ccc(OC)cc1`, the inhibition (commonly the share of the control response that was lost under treatment) in [8] stood at 10.9%; in data set [9], 14.3%; in [13], 43.6%; in data set [15], 45.9%; in data set [16] it was 24.7%; in data set [18] it was 20.8%. Moreover, the inhibition in data set [19] stood at 45.2%; in data set [20] it was 34.6%; in data set [21], 29.1%; in [22] it was 18.5%; in data set [23] it was 32.6%. Besides, the Time in data set [10] is reported as 201 s; in [4], 63 s; in data set [5] it was 21 s; in data set [14], 41 s; in data set [17], 108 s. Also, the LD50 at 24 h in data set [3] stood at 397 mg/kg. The median effective dose (ED50) (usually the dose at which the effect has come halfway, by size or by number of responders) was found to be 44.1 mg/kg in data set [11] and 15.1 mg/kg in data set [12]. Further, the Activity entry in data set [12] was “Dose-dependent effect”. This molecule also gave a negative-log Ki (pKi) in data set [1] of 8.73.
In [1], `CCC(=O)N(CCCCCN1CCC(Cc2ccccc2)CC1)c1ccc(OC)cc1` showed a pKi of 7.38.
In turn, `CCC(=O)N(CCN1CCC(Cc2ccccc2)CC1)Cc1ccccc1` gave a pKi in [1] of 7.73.
With `CCC(=O)N(CCN1CCC(Cc2ccc(F)cc2)CC1)c1ccc(F)cc1`, the inhibition in data set [8] was determined as 44.6%; in data set [9], 20.5%; in [13], 34.4%; in data set [15], 32.3%; in [16], 39.9%; in data set [18] it was 17.4%. In addition, the inhibition in data set [19] was 23%; in data set [20], 9.75%; in [21], 31.8%; in data set [22] it was 28.8%; in [23], 19.9%. Besides, the LD50 at 24 h in data set [3] stood at 416 mg/kg. In addition, the Time in data set [4] was found to be 110 s; in data set [5] it was 36 s. The pKi in data set [1] was 8.89.
In the case of `CCC(=O)N(CCc1ccccc1)CCN1CCC(Cc2ccccc2)CC1`, the pKi in data set [1] was 6.57.
For `CCC(=O)N(CCN1CCC(Cc2ccc(C)cc2)CC1)c1ccc(C)cc1`, the pKi in data set [1] is 7.54.
Same read-out and setting: then `CCC(=O)N(CCN1CCC(Cc2ccc(C)cc2)CC1)c1ccc(F)cc1`, with 7.33; and `CCC(=O)N(CCCN1CCC(Cc2ccccc2)CC1)c1ccc(OC)cc1`, with 8.66.
Same read-out and setting: then `CCC(=O)N(CCN1CCC(c2ccccc2)CC1)c1ccc(OC)cc1`, with 7.41.
In turn, `CCC(=O)N(CCN1CCC(Cc2ccccc2)CC1)c1cccc(C(F)(F)F)n1` showed a pKi in [1] of 6.08.
Still for that read-out and setting: under `CCC(=O)N(CCN1CCC(Cc2ccccc2)CC1)c1ncccc1F` stands 6.30; under `CCC(=O)N(CCN1CCC(Cc2ccc(C)cc2)CC1)c1ccc(OC)cc1`, 7.46.
The same measure, in the same setting: under `CCC(=O)N(CCN1CCC(Cc2ccccc2)CC1)c1ccc(C)cc1` stands 8.80.
Still for that read-out and setting: under `CCC(=O)N(CCN1CCC(CCc2ccccc2)CC1)c1ccc(OC)cc1` stands 6.43.

The values above are taken from ChEMBL document CHEMBL4765270, “Piperidine propionamide as a scaffold for potent sigma-1 receptor antagonists and mu opioid receptor agonists for treating neuropathic pain” (Eur J Med Chem, 2020).
